Measurements from ChEMBL document CHEMBL1123505, “Synthesis, structure, and antitumor activity of N-salicyloyl-N'-(2-furylthiocarbonyl)hydrazine and its copper(II) complex” (1986).
Several values for one entry are separate records, joined by “and”; a condition that tells them apart may be missing. Equal entries are not always repeated.

What was measured:
Mus musculus [1] = assay: Antitumor activity expressed as mean life span of nonsurvivors in days (T/C) was tested against fibrosarcoma at the dosage of 5 mg/kg (ip); 34/26; type: functional, organism-based; parameters: dose 5 mg/kg
In short: (§1)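 Fibrosarcoma: 4 × 10⁶ cells were given sc to C₃H/He mice, 25–30 g. A single ip or sc dose in 0.89% saline followed on day three, with saline-injected controls. Mean life span of nonsurvivors excludes mice surviving 6 months or more, which were counted as tumour-free. T/C% is treated mean survival, excluding tumour-free survivors, divided by untreated mean life span ×100.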

Mus musculus [2] = assay: Antitumor activity expressed as %T/C was tested against Dalton's lymphoma at the dosage of 10 mg/Kg (ip); type: functional
In short: (§2)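 Dalton's lymphoma: 2 × 10⁷ ascites cells were given ip to DbA mice, 18–20 g. A single ip dose in 0.89% saline followed on day two, with saline-injected controls. Mean life span was calculated excluding mice that survived 6 months or more. T/C% is the mean survival of treated mice, excluding tumour-free survivors, divided by the mean life span of untreated mice ×100.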

Mus musculus [3] = assay: Antitumor activity expressed as %T/C was tested against fibrosarcoma at the dosage of 5 mg/Kg (sc); type: functional; in short: as §1
Mus musculus [4] = assay: Antitumor activity expressed as %T/C was tested against fibrosarcoma at the dosage of 50 mg/Kg (ip); type: functional; in short: as §1
Mus musculus [5] = assay: Antitumor activity against fibrosarcoma infected mice at the dosage of 10 mg/kg (ip) and expressed as no. of mice injected; T/C= 8/8; type: functional, organism-based; parameters: dose 10 mg/kg
Mus musculus [6] = assay: Antitumor activity expressed as average body weight change was tested against fibrosarcoma at the dosage of 10 mg/kg (ip); type: functional, organism-based; parameters: dose 10 mg/kg
In short: (§3)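 Fibrosarcoma-bearing C₃H/He mice (4 × 10⁶ cells sc) received a single ip or sc dose in 0.89% saline on day three after transplant; controls received saline. The day of injection was taken as day zero. Mice were weighed on alternate days up to 4 weeks. Values are average % weight change from the day of treatment to day 21.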

Mus musculus [7] = assay: Antitumor activity expressed as mean life span of nonsurvivors in days (T/C) was tested against fibrosarcoma at the dosage of 25 mg/kg (ip); 33/25; type: functional, organism-based; parameters: dose 25 mg/kg; in short: as §1
Mus musculus [8] = assay: Antitumor activity expressed as average body weight change was tested against fibrosarcoma at the dosage of 5 mg/kg (ip); type: functional, organism-based; parameters: dose 5 mg/kg; in short: as §3
Mus musculus [9] = assay: Antitumor activity expressed as mean life span of nonsurvivors in days (T/C) was tested against fibrosarcoma at the dosage of 25 mg/kg (sc); 39/29; type: functional, organism-based; parameters: dose 25 mg/kg; in short: as §1
Mus musculus [10] = assay: Antitumor activity expressed as the no. of mice surviving >6 months was tested against fibrosarcoma at the dosage of 25 mg/kg (ip); type: functional
In short: (§4)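 Fibrosarcoma was established by sc inoculation of 4 × 10⁶ cells in mice. On day 3 they received a single ip or sc injection of compound freshly suspended in 0.89% saline, with 5–10 mice per group. The count is of mice surviving 6 months or more after treatment, scored as tumor-free, with the percentage of the group also given.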

Mus musculus [11] = assay: Antitumor activity against fibrosarcoma infected mice at the dosage of 5 mg/kg (ip) and expressed as no. of mice injected; T/C= 8/8; type: functional, organism-based; parameters: dose 5 mg/kg
Mus musculus [12] = assay: Antitumor activity expressed as the no. of mice surviving >6 months was tested against fibrosarcoma at the dosage of 5 mg/kg (ip); type: functional; in short: as §4
Mus musculus [13] = assay: Antitumor activity against Dalton's lymphoma infected mice at the dosage of 2 mg/kg (ip) and expressed as no. of mice injected; T/C= 5/5; type: functional
Mus musculus [14] = assay: Antitumor activity expressed as average body weight change was tested against fibrosarcoma at the dosage of 10 mg/kg (sc); type: functional; in short: as §3
Mus musculus [15] = assay: Antitumor activity against Dalton's lymphoma infected mice at the dosage of 25 mg/kg (ip) and expressed as no. of mice injected; T/C= 5/5; type: functional
Mus musculus [16] = assay: Antitumor activity against fibrosarcoma infected mice at the dosage of 25 mg/kg (sc) and expressed as no. of mice injected; T/C= 8/6; type: functional, organism-based; parameters: dose 25 mg/kg
Mus musculus [17] = assay: Antitumor activity expressed as %T/C was tested against fibrosarcoma at the dosage of 25 mg/Kg (sc); type: functional; in short: as §1
Mus musculus [18] = assay: Antitumor activity expressed as mean life span of nonsurvivors in days (T/C) was tested against fibrosarcoma at the dosage of 5 mg/kg (sc); 30/27; type: functional, organism-based; parameters: dose 5 mg/kg; in short: as §1
Mus musculus [19] = assay: Antitumor activity against fibrosarcoma infected mice at the dosage of 5 mg/kg (sc) and expressed as no. of mice injected; T/C= 6/6; type: functional, organism-based; parameters: dose 5 mg/kg
Mus musculus [20] = assay: Antitumor activity against fibrosarcoma infected mice at the dosage of 25 mg/kg (ip) and expressed as no. of mice injected; T/C= 7/7; type: functional, organism-based; parameters: dose 25 mg/kg
Mus musculus [21] = assay: Antitumor activity expressed as mean life span of nonsurvivors in days (T/C) was tested against fibrosarcoma at the dosage of 10 mg/kg (sc); 41/28; type: functional, organism-based; parameters: dose 10 mg/kg; in short: as §1
Mus musculus [22] = assay: Antitumor activity expressed as %T/C was tested against fibrosarcoma at the dosage of 10 mg/Kg (sc); type: functional; in short: as §1
Mus musculus [23] = assay: Antitumor activity against Dalton's lymphoma infected mice at the dosage of 10 mg/kg (ip) and expressed as no. of mice injected; T/C= 5/5; type: functional
Mus musculus [24] = assay: Antitumor activity expressed as mean life span of nonsurvivors in days (T/C) was tested against Dalton's lymphoma at the dosage of 10 mg/kg (ip); 30/23; type: functional, organism-based; parameters: dose 10 mg/kg; in short: as §2
Mus musculus [25] = assay: Antitumor activity expressed as %T/C was tested against fibrosarcoma at the dosage of 5 mg/Kg (ip); type: functional; in short: as §1
Mus musculus [26] = assay: Antitumor activity expressed as average body weight change was tested against fibrosarcoma at the dosage of 50 mg/kg (ip); type: functional, organism-based; parameters: dose 50 mg/kg; in short: as §3
Mus musculus [27] = assay: Antitumor activity expressed as average body weight change was tested against fibrosarcoma at the dosage of 25 mg/kg (ip); type: functional, organism-based; parameters: dose 25 mg/kg; in short: as §3
Mus musculus [28] = assay: Antitumor activity expressed as %T/C was tested against Dalton's lymphoma at the dosage of 2 mg/Kg (ip); type: functional; in short: as §2
Mus musculus [29] = assay: Antitumor activity expressed as the no. of mice surviving >6 months was tested against fibrosarcoma at the dosage of 50 mg/kg (ip); type: functional; in short: as §4
Mus musculus [30] = assay: Antitumor activity expressed as %T/C was tested against fibrosarcoma at the dosage of 25 mg/Kg (ip); type: functional; in short: as §1
Mus musculus [31] = assay: Antitumor activity against fibrosarcoma infected mice at the dosage of 10 mg/kg (sc) and expressed as no. of mice injected; T/C= 8/7; type: functional
Mus musculus [32] = assay: Antitumor activity expressed as mean life span of nonsurvivors in days (T/C) was tested against Dalton's lymphoma at the dosage of 25 mg/kg (ip); 38/23; type: functional, organism-based; parameters: dose 25 mg/kg; in short: as §2
Mus musculus [33] = assay: Antitumor activity expressed as average body weight change was tested against fibrosarcoma at the dosage of 25 mg/kg (sc); type: functional; in short: as §3
Mus musculus [34] = assay: Antitumor activity expressed as mean life span of nonsurvivors in days (T/C) was tested against fibrosarcoma at the dosage of 50 mg/kg (ip); 37/28; type: functional, organism-based; parameters: dose 50 mg/kg; in short: as §1
Mus musculus [35] = assay: Antitumor activity expressed as %T/C was tested against Dalton's lymphoma at the dosage of 25 mg/Kg (ip); type: functional; in short: as §2
Mus musculus [36] = assay: Antitumor activity expressed as %T/C was tested against fibrosarcoma at the dosage of 10 mg/Kg (ip); type: functional; in short: as §1
Mus musculus [37] = assay: Antitumor activity expressed as average body weight change was tested against fibrosarcoma at the dosage of 5 mg/kg (sc); type: functional; in short: as §3
Mus musculus [38] = assay: Antitumor activity against fibrosarcoma infected mice at the dosage of 50 mg/kg (ip) and expressed as no. of mice injected; T/C= 10/6; type: functional, organism-based; parameters: dose 50 mg/kg
Mus musculus [39] = assay: Antitumor activity expressed as mean life span of nonsurvivors in days (T/C) was tested against fibrosarcoma at the dosage of 10 mg/kg (ip); 35/27; type: functional, organism-based; parameters: dose 10 mg/kg; in short: as §1
Mus musculus [40] = assay: Antitumor activity expressed as mean life span of nonsurvivors in days (T/C) was tested against Dalton's lymphoma at the dosage of 2 mg/kg (ip); 24/23; type: functional, organism-based; parameters: dose 2 mg/kg; in short: as §2

Copper(II) Complex
T/C (Mus musculus [1]): 34 days | T/C (Mus musculus [2]): 130% | T/C (Mus musculus [3]): 111% | T/C (Mus musculus [4]): 132% | T/C (Mus musculus [5]): 8 | Average body weight change (Mus musculus [6]): 18.3% | T/C (Mus musculus [7]): 33 days | Average body weight change (Mus musculus [8]): 15.5% | T/C (Mus musculus [9]): 39 days | No. of mice surviving >6 months (Mus musculus [10]): 3 and 6 | T/C (Mus musculus [11]): 8 | No. of mice surviving >6 months (Mus musculus [12]): 2 | T/C (Mus musculus [13]): 5 | Average body weight change (Mus musculus [14]): 5.86% | T/C (Mus musculus [15]): 5 | T/C (Mus musculus [16]): 8 | T/C (Mus musculus [17]): 135% | T/C (Mus musculus [18]): 30 days | T/C (Mus musculus [19]): 6 | T/C (Mus musculus [20]): 7 | T/C (Mus musculus [21]): 41 days | T/C (Mus musculus [22]): 146% | T/C (Mus musculus [23]): 5 | T/C (Mus musculus [24]): 30 days | T/C (Mus musculus [25]): 131% | Average body weight change (Mus musculus [26]): 8.51% | Average body weight change (Mus musculus [27]): 12% | T/C (Mus musculus [28]): 104% | No. of mice surviving >6 months (Mus musculus [29]): 4 | T/C (Mus musculus [30]): 132% | T/C (Mus musculus [31]): 8 | T/C (Mus musculus [32]): 38 days | Average body weight change (Mus musculus [33]): 5.51% | T/C (Mus musculus [34]): 37 days | T/C (Mus musculus [35]): 165% | T/C (Mus musculus [36]): 130% | Average body weight change (Mus musculus [37]): 19.4% | T/C (Mus musculus [38]): 10 | T/C (Mus musculus [39]): 35 days | T/C (Mus musculus [40]): 24 days
